Results taken from ChEMBL document CHEMBL4261538, “Synthesis and molecular docking studies of xanthone attached amino acids as potential antimicrobial and anti-inflammatory agents” (Medchemcomm, 2017).
In brackets after ≈: the same amount, converted by molar mass.

What was measured:
[1] = tested on: Aspergillus niger; assay: Antifungal activity against Aspergillus niger at 50 ug/ml incubated for 48 hrs by agar well diffusion method; assay type: functional; conditions: read-out: DIZ
Outline: (§1)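 Compounds dissolved in DMSO at 5 mg mL⁻¹ and 5–20 µL added to 6 mm wells, giving 25, 50, 75, 100 µg per well. Bavistin was the positive control and DMSO the negative control. Plates incubated at 28 °C for 48 h, then inhibition zone diameter (mm) measured. Values are means of three determinations.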

[2] = tested on: Candida albicans; assay: Antifungal activity against Candida albicans at 75 ug/ml incubated for 48 hrs by agar well diffusion method; assay type: functional; conditions: read-out: DIZ; outline: as §1
[3] = tested on: Aspergillus niger; assay: Antifungal activity against Aspergillus niger incubated for 48 to 72 hrs by microdilution method; assay type: functional
Outline: (§2)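 Sabouraud agar plates inoculated with fungal suspension at 10⁵ CFU mL⁻¹ plus serially diluted compounds and bavistin reference, both in DMSO. Incubated at 25 °C for 48–72 h. MIC is the lowest concentration completely inhibiting growth. Values are means of three determinations.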

[4] = tested on: Candida albicans; assay: Antifungal activity against Candida albicans at 50 ug/ml incubated for 48 hrs by agar well diffusion method; assay type: functional; conditions: read-out: DIZ; outline: as §1
[5] = tested on: Aspergillus niger; assay: Antifungal activity against Aspergillus niger at 25 ug/ml incubated for 48 hrs by agar well diffusion method; assay type: functional; conditions: read-out: DIZ; outline: as §1
[6] = tested on: Fusarium oxysporum; assay: Antifungal activity against Fusarium oxysporum at 100 ug/ml incubated for 48 hrs by agar well diffusion method; assay type: functional; conditions: read-out: DIZ; outline: as §1
[7] = tested on: Aspergillus niger; assay: Antifungal activity against Aspergillus niger at 100 ug/ml incubated for 48 hrs by agar well diffusion method; assay type: functional; conditions: read-out: DIZ; outline: as §1
[8] = tested on: Fusarium oxysporum; assay: Antifungal activity against Fusarium oxysporum at 75 ug/ml incubated for 48 hrs by agar well diffusion method; assay type: functional; conditions: read-out: DIZ; outline: as §1
[9] = tested on: Fusarium oxysporum; assay: Antifungal activity against Fusarium oxysporum at 25 ug/ml incubated for 48 hrs by agar well diffusion method; assay type: functional; conditions: read-out: DIZ; outline: as §1
[10] = tested on: Candida albicans; assay: Antifungal activity against Candida albicans at 25 ug/ml incubated for 48 hrs by agar well diffusion method; assay type: functional; conditions: read-out: DIZ; outline: as §1
[11] = tested on: Aspergillus niger; assay: Antifungal activity against Aspergillus niger at 75 ug/ml incubated for 48 hrs by agar well diffusion method; assay type: functional; conditions: read-out: DIZ; outline: as §1
[12] = tested on: Candida albicans; assay: Antifungal activity against Candida albicans at 100 ug/ml incubated for 48 hrs by agar well diffusion method; assay type: functional; conditions: read-out: DIZ; outline: as §1
[13] = tested on: Fusarium oxysporum; assay: Antifungal activity against Fusarium oxysporum incubated for 48 to 72 hrs by microdilution method; assay type: functional; outline: as §2
[14] = tested on: Fusarium oxysporum; assay: Antifungal activity against Fusarium oxysporum at 50 ug/ml incubated for 48 hrs by agar well diffusion method; assay type: functional; conditions: read-out: DIZ; outline: as §1
[15] = tested on: Candida albicans; assay: Antifungal activity against Candida albicans incubated for 48 to 72 hrs by microdilution method; assay type: functional; outline: as §2
[16] = tested on: Staphylococcus aureus; assay: Antibacterial activity against Staphylococcus aureus at 25 ug/ml incubated for 24 hrs by agar well diffusion method; assay type: functional; conditions: read-out: DIZ
Outline: as §1, with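 “Bacteria grown in nutrient broth at 37 °C for 24 h, then subcultured at room temperature. Compounds” for “Compounds”, “Gentamicin” for “Bavistin”, “held” for “incubated”, “37” for “28”, “24” for “48”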

[17] = tested on: Staphylococcus aureus; assay: Antibacterial activity against Staphylococcus aureus at 100 ug/ml incubated for 24 hrs by agar well diffusion method; assay type: functional; conditions: read-out: DIZ
Outline: as §1, with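 “Bacteria grown in nutrient broth at 37 °C for 24 h, then subcultured at room temperature. Compounds” for “Compounds”, “Gentamicin” for “Bavistin”, “held” for “incubated”, “37” for “28”, “24” for “48”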

[18] = tested on: Staphylococcus aureus; assay: Antibacterial activity against Staphylococcus aureus at 75 ug/ml incubated for 24 hrs by agar well diffusion method; assay type: functional; conditions: read-out: DIZ
Outline: as §1, with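 “Bacteria grown in nutrient broth at 37 °C for 24 h, then subcultured at room temperature. Compounds” for “Compounds”, “Gentamicin” for “Bavistin”, “held” for “incubated”, “37” for “28”, “24” for “48”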

[19] = tested on: Staphylococcus aureus; assay: Antibacterial activity against Staphylococcus aureus at 50 ug/ml incubated for 24 hrs by agar well diffusion method; assay type: functional; conditions: read-out: DIZ
Outline: as §1, with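 “Bacteria grown in nutrient broth at 37 °C for 24 h, then subcultured at room temperature. Compounds” for “Compounds”, “Gentamicin” for “Bavistin”, “held” for “incubated”, “37” for “28”, “24” for “48”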

[20] = tested on: Klebsiella pneumoniae; assay: Antibacterial activity against Klebsiella pneumoniae at 50 ug/ml incubated for 24 hrs by agar well diffusion method; assay type: functional; conditions: read-out: DIZ
Outline: as §1, with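 “Bacteria grown in nutrient broth at 37 °C for 24 h, then subcultured at room temperature. Compounds” for “Compounds”, “Gentamicin” for “Bavistin”, “held” for “incubated”, “37” for “28”, “24” for “48”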

[21] = tested on: Escherichia coli; assay: Antibacterial activity against Escherichia coli at 50 ug/ml incubated for 24 hrs by agar well diffusion method; assay type: functional; conditions: read-out: DIZ
Outline: as §1, with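 “Bacteria grown in nutrient broth at 37 °C for 24 h, then subcultured at room temperature. Compounds” for “Compounds”, “Gentamicin” for “Bavistin”, “held” for “incubated”, “37” for “28”, “24” for “48”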

[22] = tested on: Erythrocyte; assay: Anti-inflammatory activity in human RBC assessed as inhibition of hypotonic solution-induced hemolysis after 10 mins by spectrophotometric method; assay type: functional, cell-based
Outline: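 Human blood (heparinized) washed with 0.9% saline, packed cells made into a 40% v/v stock in isotonic phosphate buffer (154 mM NaCl, 10 mM sodium phosphate, pH 7.4). Stock RBC mixed with hypotonic buffer (50 mM NaCl, 10 mM phosphate, pH 7.4) plus sample at 20–100 µg mL⁻¹.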

[23] = tested on: Bacillus subtilis; assay: Antibacterial activity against Bacillus subtilis at 100 ug/ml incubated for 24 hrs by agar well diffusion method; assay type: functional; conditions: read-out: DIZ
Outline: as §1, with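 “Bacteria grown in nutrient broth at 37 °C for 24 h, then subcultured at room temperature. Compounds” for “Compounds”, “Gentamicin” for “Bavistin”, “held” for “incubated”, “37” for “28”, “24” for “48”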

[24] = tested on: Bacillus subtilis; assay: Antibacterial activity against Bacillus subtilis at 75 ug/ml incubated for 24 hrs by agar well diffusion method; assay type: functional; conditions: read-out: DIZ
Outline: as §1, with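 “Bacteria grown in nutrient broth at 37 °C for 24 h, then subcultured at room temperature. Compounds” for “Compounds”, “Gentamicin” for “Bavistin”, “held” for “incubated”, “37” for “28”, “24” for “48”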

[25] = tested on: Bacillus subtilis; assay: Antibacterial activity against Bacillus subtilis at 25 ug/ml incubated for 24 hrs by agar well diffusion method; assay type: functional; conditions: read-out: DIZ
Outline: as §1, with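 “Bacteria grown in nutrient broth at 37 °C for 24 h, then subcultured at room temperature. Compounds” for “Compounds”, “Gentamicin” for “Bavistin”, “held” for “incubated”, “37” for “28”, “24” for “48”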

[26] = tested on: Bacillus subtilis; assay: Antibacterial activity against Bacillus subtilis at 50 ug/ml incubated for 24 hrs by agar well diffusion method; assay type: functional; conditions: read-out: DIZ
Outline: as §1, with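 “Bacteria grown in nutrient broth at 37 °C for 24 h, then subcultured at room temperature. Compounds” for “Compounds”, “Gentamicin” for “Bavistin”, “held” for “incubated”, “37” for “28”, “24” for “48”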

[27] = tested on: Escherichia coli; assay: Antibacterial activity against Escherichia coli at 75 ug/ml incubated for 24 hrs by agar well diffusion method; assay type: functional; conditions: read-out: DIZ
Outline: as §1, with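 “Bacteria grown in nutrient broth at 37 °C for 24 h, then subcultured at room temperature. Compounds” for “Compounds”, “Gentamicin” for “Bavistin”, “held” for “incubated”, “37” for “28”, “24” for “48”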

[28] = tested on: Escherichia coli; assay: Antibacterial activity against Escherichia coli at 25 ug/ml incubated for 24 hrs by agar well diffusion method; assay type: functional; conditions: read-out: DIZ
Outline: as §1, with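 “Bacteria grown in nutrient broth at 37 °C for 24 h, then subcultured at room temperature. Compounds” for “Compounds”, “Gentamicin” for “Bavistin”, “held” for “incubated”, “37” for “28”, “24” for “48”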

[29] = tested on: Klebsiella pneumoniae; assay: Antibacterial activity against Klebsiella pneumoniae at 100 ug/ml incubated for 24 hrs by agar well diffusion method; assay type: functional; conditions: read-out: DIZ
Outline: as §1, with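 “Bacteria grown in nutrient broth at 37 °C for 24 h, then subcultured at room temperature. Compounds” for “Compounds”, “Gentamicin” for “Bavistin”, “held” for “incubated”, “37” for “28”, “24” for “48”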

[30] = tested on: Escherichia coli; assay: Antibacterial activity against Escherichia coli at 100 ug/ml incubated for 24 hrs by agar well diffusion method; assay type: functional; conditions: read-out: DIZ
Outline: as §1, with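 “Bacteria grown in nutrient broth at 37 °C for 24 h, then subcultured at room temperature. Compounds” for “Compounds”, “Gentamicin” for “Bavistin”, “held” for “incubated”, “37” for “28”, “24” for “48”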

[31] = tested on: Klebsiella pneumoniae; assay: Antibacterial activity against Klebsiella pneumoniae at 25 ug/ml incubated for 24 hrs by agar well diffusion method; assay type: functional; conditions: read-out: DIZ
Outline: as §1, with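 “Bacteria grown in nutrient broth at 37 °C for 24 h, then subcultured at room temperature. Compounds” for “Compounds”, “Gentamicin” for “Bavistin”, “held” for “incubated”, “37” for “28”, “24” for “48”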

[32] = tested on: Klebsiella pneumoniae; assay: Antibacterial activity against Klebsiella pneumoniae at 75 ug/ml incubated for 24 hrs by agar well diffusion method; assay type: functional; conditions: read-out: DIZ
Outline: as §1, with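 “Bacteria grown in nutrient broth at 37 °C for 24 h, then subcultured at room temperature. Compounds” for “Compounds”, “Gentamicin” for “Bavistin”, “held” for “incubated”, “37” for “28”, “24” for “48”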

`COC(=O)Nc1nc2ccccc2[nH]1` [CARBENDAZIM] gave a zone of inhibition at 50 µg/mL [1] of 27 mm, a zone of inhibition at 75 µg/mL [2] of 29 mm and an MIC [3] of 27 µg/mL (≈ 141 µM). It also gave a zone of inhibition at 50 µg/mL [4] of 24 mm, a zone of inhibition at 25 µg/mL [5] of 20 mm and a zone of inhibition at 100 µg/mL [6] of 36 mm. For the same molecule, the zone of inhibition at 100 µg/mL [7] was 36 mm, the zone of inhibition at 75 µg/mL [8] was 33 mm and the zone of inhibition at 25 µg/mL [9] was 22 mm. For the same molecule, the zone of inhibition at 25 µg/mL [10] was 19 mm, the zone of inhibition at 75 µg/mL [11] was 33 mm and the zone of inhibition at 100 µg/mL [12] was 32 mm. It also gave an MIC [13] of 27 µg/mL (≈ 141 µM), a zone of inhibition at 50 µg/mL [14] of 27 mm and an MIC [15] of 28 µg/mL (≈ 146 µM).
Molecule `CC(C)[C@H](NC(=O)OC(C)(C)C)C(=O)Oc1ccc2c(=O)c3ccccc3oc2c1` has a zone of inhibition at 50 µg/mL [1] of 13 mm, a zone of inhibition at 75 µg/mL [2] of 15 mm and a zone of inhibition at 25 µg/mL [16] of 10 mm. It also gave a zone of inhibition at 50 µg/mL [4] of 13 mm, a zone of inhibition at 25 µg/mL [5] of 7 mm and a zone of inhibition at 100 µg/mL [17] of 22 mm. For the same molecule, the zone of inhibition at 75 µg/mL [18] was 17 mm, the zone of inhibition at 100 µg/mL [6] was 23 mm and the zone of inhibition at 100 µg/mL [7] was 20 mm. It also gave a zone of inhibition at 50 µg/mL [19] of 13 mm, a zone of inhibition at 75 µg/mL [8] of 20 mm and a zone of inhibition at 50 µg/mL [20] of 11 mm. It also gave a zone of inhibition at 25 µg/mL [9] of 9 mm, a zone of inhibition at 50 µg/mL [21] of 13 mm and a zone of inhibition at 25 µg/mL [10] of 10 mm. For the same molecule, the IC50 [22] was 76 µg/mL (≈ 185 µM), the zone of inhibition at 100 µg/mL [23] was 22 mm and the zone of inhibition at 75 µg/mL [24] was 19 mm. It also gave a zone of inhibition at 75 µg/mL [11] of 16 mm, a zone of inhibition at 100 µg/mL [12] of 21 mm and a zone of inhibition at 25 µg/mL [25] of 7 mm. The zone of inhibition at 50 µg/mL [26] was 13 mm, the zone of inhibition at 75 µg/mL [27] was 18 mm and the zone of inhibition at 25 µg/mL [28] was 8 mm. The zone of inhibition at 100 µg/mL [29] was 24 mm, the zone of inhibition at 100 µg/mL [30] was 20 mm and the zone of inhibition at 50 µg/mL [14] was 14 mm. It also gave a zone of inhibition at 25 µg/mL [31] of 5 mm and a zone of inhibition at 75 µg/mL [32] of 19 mm.
